Source: PMC7655718 (The Journal of antibiotics, 2020)
≈ marks a conversion by molar mass, not a printed value. Like-named read-outs stand apart in the source and are kept apart here.

Columns and labels:
[1] = system: tested A. baumannii strains; experiment: MIC, text summary over A. baumannii strains; type: cell-based, Acinetobacter baumannii
Method in brief: (§1)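 Compounds dissolved in DMSO at 2 mg/mL. Overnight blood-agar colonies were suspended in PBS to 0.5 McFarland, then diluted in Mueller Hinton broth to about 1x10^6 cfu/mL with resazurin (1:1000 of 0.1% w/v stock). Twofold DMSO dilutions were added 1:40, giving 50 to 0.4 μg/mL at 2.5% DMSO. Incubation was 35 °C for 16-20 h. Blue/non-turbid wells counted as inhibited, pink/turbid as grown.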

[2] = system: S. epidermidis 700296 (Se); experiment: MIC, microdilution with resazurin; type: cell-based; conditions: Staphylococcus epidermidis, read-out: MIC Se
Method in brief: as §1

[3] = system: S. aureus ATCC 33599 (MRSA); experiment: BacLight membrane permeability assay; type: cell-based, Staphylococcus aureus; conditions: versus positive control vancomycin
[4] = system: S. aureus BAA-2312 (Sa12); experiment: MIC, microdilution with resazurin; type: cell-based; conditions: Staphylococcus aureus, BAA2312, read-out: MIC Sa12
Method in brief: as §1

[5] = system: A. baumannii ATCC 19606 (Ab06); experiment: BacLight membrane permeability assay; type: cell-based, Acinetobacter baumannii; conditions: Ab06, versus positive control colistin at comparable MIC
[6] = system: S. aureus ATCC 33592 (Sa92); experiment: MIC, microdilution with resazurin; type: cell-based; conditions: Staphylococcus aureus, ATCC33592, read-out: MIC Sa92
Method in brief: as §1

[7] = system: B. subtilis ATCC 6623 (Bs); experiment: MIC, microdilution with resazurin; type: cell-based, Bacillus subtilis; conditions: Bacillus subtilis, ATCC6623, read-out: MIC Bs
[8] = system: S. aureus ATCC 33591 (Sa91); experiment: MIC, microdilution with resazurin; type: cell-based; conditions: Staphylococcus aureus, ATCC33591, read-out: MIC Sa91
Method in brief: as §1

[9] = system: A. baumannii ATCC 19606 (type strain, Ab06); experiment: MIC and MBC; type: cell-based, Acinetobacter baumannii; conditions: Acinetobacter baumannii
Method in brief: as §1

[10] = system: S. aureus ATCC 25923 (Sa23); experiment: MIC, microdilution with resazurin; type: cell-based; conditions: Staphylococcus aureus, ATCC25923, read-out: MIC Sa23
Method in brief: as §1

[11] = system: S. aureus ATCC 700699 (Sa99); experiment: MIC, microdilution with resazurin; type: cell-based; conditions: Staphylococcus aureus, ATCC700699, read-out: MIC Sa99
Method in brief: as §1

[12] = system: A. baumannii ATCC 747 (Ab47); experiment: MIC, microdilution with resazurin; type: cell-based, Acinetobacter baumannii; conditions: Acinetobacter baumannii, ATCC747, read-out: MIC Ab47
Method in brief: as §1

[13] = system: tested Gram-positive bacterial strains; experiment: MIC, text summary over tested Gram-positive strains; type: cell-based

O=C(O)c1ccc(-n2cc(/C=N/Nc3ccc(F)c(Cl)c3)c(-c3ccc4ccccc4c3)n2)cc1 [Compound 22]
activity against A. baumannii strains [1]: moderate growth inhibitor | MIC [2]: 3.12 µg/mL (≈ 6.44 µM) | membrane disruption activity, PI/SYTO-9 ratio [3]: more potent membrane disruption activity than vancomycin | MIC [4]: 3.12 µg/mL (≈ 6.44 µM) | membrane disrupting ability, PI/SYTO-9 ratio [5]: better membrane disrupting ability | MIC [6]: 1.56 µg/mL (≈ 3.22 µM) | MIC [7]: 6.25 µg/mL (≈ 12.9 µM) | MIC [8]: 6.25 µg/mL (≈ 12.9 µM) | MBC ([9]; ATCC19606): 50 µg/mL (≈ 103 µM) | MIC ([9]; ATCC19606): 6.25 µg/mL (≈ 12.9 µM) | MIC ([9]; ATCC19606, read-out: MIC Ab06): 6.25 µg/mL (≈ 12.9 µM) | MIC [10]: 3.12 µg/mL (≈ 6.44 µM) | MIC [11]: 0.78 µg/mL (≈ 1.61 µM) | MIC [12]: 12.5 µg/mL (≈ 25.8 µM) | antimicrobial activity against the tested strains [13]: potent inhibitors of tested Gram-positive strains
